Reference: ChEMBL document CHEMBL4145545, “Synthesis and structure-activity relationships of asymmetric dimeric β-carboline derivatives as potential antitumor agents” (Eur J Med Chem, 2018)
Active and inactive are the calls of the source. The rule behind the calls is not given here.

Key:
[1] = system: Mus musculus; assay: Neurotoxicity in Kunming mouse assessed as twitch at 5 to 500 mg/kg, ip observed continuously for first 2 hrs, intermittently for next 24 hrs and occasionally thereafter for 14 days; type: toxicity, organism-based; conditions: in vivo
In short: (§1)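 SPF KM mice, 6-8 weeks, 19-22 g, fasted overnight with water available. Single i.p. dose, 5.0 to 500 mg kg-1 in 0.5% CMC-Na, 10 mice per group (5 male, 5 female). Observed for behaviour, neurotoxic signs and deaths, then killed on day 14 and heart, liver and kidneys inspected macroscopically. LD50 derived graphically.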

[2] = system: Mus musculus; assay: Hepatotoxicity in Kunming mouse at 5 to 500 mg/kg, ip after 14 days by macroscopic method; type: toxicity, organism-based; conditions: in vivo, 336 h
[3] = system: Mus musculus; assay: Cardiotoxicity in Kunming mouse at 5 to 500 mg/kg, ip after 14 days by macroscopic method; type: toxicity, organism-based; conditions: in vivo, 336 h
[4] = system: Lewis lung carcinoma cell line; assay: Antitumor activity against mouse LLC cells implanted in mouse assessed as tumor growth inhibition at 10 mg/kg, ip administered once per day for 7 consecutive days starting from 24 hrs post tumor inoculation and measured on day 21 post tumor inoculation relative to control; type: functional; conditions: read-out: TGI
In short: (§2)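 Tumor cells were harvested from 7-day donor tumors, and 2×10^6 viable cells/mouse were injected s.c. in the armpit. Groups of 10 female mice received i.p. compound daily for 7 days, starting 24 h after inoculation. Controls were vehicle (negative) and CTX 30 mg/kg (positive). Body weight was recorded every 3 days. On day 21 tumors were excised and weighed, and inhibition was calculated as (C−T)/C×100 from mean tumor weights.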

[5] = system: Mus musculus; assay: Acute toxicity in ip dosed Kunming mouse assessed as death at higher dose up to 4 to 8 hrs; type: organism-based; conditions: in vivo; in short: as §1
[6] = system: HepG2; assay: Cytotoxicity against human HepG2 cells assessed as cell growth inhibition after 24 hrs by MTT assay; type: functional, cell-based; conditions: HepG2, 24 h
In short: (§3)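 Cell lines grown to log phase in RPMI-1640 with 10% FBS, penicillin and streptomycin. About 10^5 cells/mL were plated and pre-incubated 24 h at 37 °C in 5% CO2. Compounds were given in DMSO, final ≤2% (v/v). MTT read-out was OD at 490 nm. Triplicate wells per concentration, each assay run ≥3 times. IC50 is 50% OD reduction versus untreated cells, calculated by the Logit method. Cisplatin was the reference.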

[7] = system: Mus musculus; assay: Neurotoxicity in Kunming mouse assessed as jumping behavior at 5 to 500 mg/kg, ip observed continuously for first 2 hrs, intermittently for next 24 hrs and occasionally thereafter for 14 days; type: toxicity, organism-based; conditions: in vivo; in short: as §1
[8] = Acute toxicity in ip dosed Kunming mouse observed continuously for first 2 hrs, intermittently for next 24 hrs and occasionally thereafter for 14 days; type: organism-based; conditions: in vivo; in short: as §1
[9] = Cytotoxicity against human BGC cells assessed as cell growth inhibition after 24 hrs by MTT assay; type: functional, cell-based; in short: as §3
[10] = system: Mus musculus; assay: Neurotoxicity in Kunming mouse assessed as tremble at 5 to 500 mg/kg, ip observed continuously for first 2 hrs, intermittently for next 24 hrs and occasionally thereafter for 14 days; type: toxicity, organism-based; conditions: in vivo; in short: as §1
[11] = system: HT-29; assay: Cytotoxicity against human HT-29 cells assessed as cell growth inhibition after 24 hrs by MTT assay; type: functional, cell-based; conditions: HT-29, 24 h; in short: as §3
[12] = system: Mus musculus; assay: Nephrotoxicity in Kunming mouse at 5 to 500 mg/kg, ip after 14 days by macroscopic method; type: toxicity, organism-based; conditions: in vivo, 336 h
[13] = system: ECa-109 cell line; assay: Cytotoxicity against human ECA109 cells assessed as cell growth inhibition after 24 hrs by MTT assay; type: functional, cell-based; conditions: ECa-109, 24 h; in short: as §3
[14] = system: A-375; assay: Cytotoxicity against human A375 cells assessed as cell growth inhibition after 24 hrs by MTT assay; type: functional, cell-based; conditions: A-375, 24 h; in short: as §3
[15] = system: 769-P; assay: Cytotoxicity against human 769-P cells assessed as cell growth inhibition after 24 hrs by MTT assay; type: functional, cell-based; in short: as §3
[16] = system: MCF7; assay: Cytotoxicity against human MCF7 cells assessed as cell growth inhibition after 24 hrs by MTT assay; type: functional, cell-based; conditions: MCF7, 24 h; in short: as §3
[17] = system: Mus musculus; assay: Neurotoxicity in Kunming mouse assessed as supination at 5 to 500 mg/kg, ip observed continuously for first 2 hrs, intermittently for next 24 hrs and occasionally thereafter for 14 days; type: toxicity, organism-based; conditions: in vivo; in short: as §1
[18] = system: SK-OV-3; assay: Cytotoxicity against human SKOV3 cells assessed as cell growth inhibition after 24 hrs by MTT assay; type: functional, cell-based; conditions: SK-OV-3, 24 h; in short: as §3
[19] = system: Sarcoma-180; assay: Antitumor activity against mouse Sarcoma 180 cells implanted in mouse assessed as tumor growth inhibition at 10 mg/kg, ip administered once per day for 7 consecutive days starting from 24 hrs post tumor inoculation and measured on day 21 post tumor inoculation relative to control; type: functional; conditions: Sarcoma-180, ip, read-out: TGI; in short: as §2
[20] = system: Lewis lung carcinoma cell line; assay: Cytotoxicity against mouse LLC cells assessed as cell growth inhibition after 24 hrs by MTT assay; type: functional, cell-based; in short: as §3
[21] = system: Chorioallantoic membrane; assay: In vivo antiangiogenic activity in chicken embryo chorioallantoic membrane at 50 uM/disc after 48 hrs by microscopic method; type: functional, organism-based; conditions: Gallus gallus
[22] = system: Lewis lung carcinoma cell line; assay: animal or person; conditions: Mus musculus, ip, read-out: TGI
[23] = system: Sarcoma-180; assay: Antitumor activity against mouse Sarcoma 180 cells implanted in mouse assessed as tumor growth inhibition at 30 mg/kg, ip administered once per day for 7 consecutive days starting from 24 hrs post tumor inoculation and measured on day 21 post tumor inoculation relative to control; type: functional; conditions: Sarcoma-180, ip, read-out: TGI
In short: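 Tumour cells passaged in mice for 7 days, then 2 × 10^6 viable cells given s.c. into the armpit of female mice, 10 per group. […] CTX at 30 mg kg-1 as reference, vehicle as negative control. Body weight recorded every 3 days. Tumours excised and weighed on day 21. Inhibition = (C − T)/C × 100, using mean tumour weights.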

SMILES | IC50 [6] | IC50 [9] | IC50 [11] | IC50 [13] | IC50 [14] | IC50 [15] | IC50 [16] | IC50 [18] | IC50 [20] | also measured
CCCCn1c2cc(OCCCCn3c4ccccc4c4ccnc(C)c43)ccc2c2ccnc(C)c21.Cl | 15.7 µM | 33.6 µM | 16.4 µM | 12.2 µM | 14.1 µM | 15.3 µM | 11.2 µM | 21.7 µM | 13.3 µM | Activity [1]: Non-Toxic; Activity [2]: Non-Toxic; Activity [3]: Non-Toxic; inhibition in vivo at 10 mg/kg [4]: 27.2%; Activity [5]: Toxic; Activity [7]: Non-Toxic; LD50 at 14 days [8]: 50 mg/kg; Activity [10]: Non-Toxic; Activity [12]: Non-Toxic; Activity [17]: Non-Toxic; inhibition in vivo at 10 mg/kg [19]: 53.3%
CCCCn1c2cc(OCCCCCn3c4ccccc4c4ccnc(C)c43)ccc2c2ccnc(C)c21 | > 100 µM | > 100 µM | 10.1 µM | > 100 µM | 50.8 µM | 11.6 µM | > 100 µM | 14.3 µM | 12.4 µM | 
CCCCn1c2cc(OCCCCCn3c4ccccc4c4ccncc43)ccc2c2ccnc(C)c21 | 65.1 µM | > 100 µM | 32.6 µM | > 100 µM | > 100 µM | 31.1 µM | 16.7 µM | 65.1 µM | > 100 µM | 
CCn1c2cc(OCCCCCCn3c4ccccc4c4ccncc43)ccc2c2ccnc(C)c21 | > 100 µM | 40.7 µM | 60.3 µM | 17.4 µM | 34.7 µM | > 100 µM | 19 µM | > 100 µM | 21.8 µM | 
CCn1c2cc(OCCCCCCn3c4ccccc4c4ccnc(C)c43)ccc2c2ccnc(C)c21 | 74.6 µM | 44.7 µM | 36.2 µM | 61.4 µM | 74.6 µM | 75.2 µM | 75.2 µM | 11.2 µM | 51.1 µM | 
Cc1nccc2c3ccc(OCCCCn4c5ccccc5c5ccnc(-c6ccccc6Cl)c54)cc3n(CCCc3ccccc3)c12 | 14.4 µM | 12.4 µM | 20.2 µM | 18.4 µM | 3.9 µM | 21.9 µM | 5.9 µM | 22.9 µM | 10.1 µM | 
Cc1nccc2c3ccc(OCCCCn4c5ccccc5c5ccncc54)cc3n(CCCc3ccccc3)c12.Cl | 9.7 µM | 8.5 µM | 15.9 µM | 9.5 µM | 33.4 µM | 10.7 µM | 4.5 µM | 13.8 µM | 9.6 µM | Activity [1]: Non-Toxic; Activity [2]: Non-Toxic; Activity [3]: Non-Toxic; Activity [5]: Toxic; Activity [7]: Non-Toxic; LD50 at 14 days [8]: 50 mg/kg; Activity [10]: Non-Toxic; Activity [12]: Non-Toxic; Activity [17]: Non-Toxic; inhibition in vivo at 10 mg/kg [19]: 33.5%
COc1cc(-c2nccc3c4ccccc4n(CCCCOc4ccc5c6ccnc(C)c6n(CCCc6ccccc6)c5c4)c23)cc(OC)c1OC | 24.9 µM | 18.2 µM | 3.9 µM | 9.7 µM | 7.1 µM | 14.1 µM | 11.7 µM | 10.3 µM | 8.7 µM | 
COc1ccc(-c2nccc3c4ccccc4n(CCCCOc4ccc5c6ccnc(C)c6n(CCCc6ccccc6)c5c4)c23)cc1OC | 2.4 µM | 9.7 µM | 22.7 µM | 9.3 µM | 6.7 µM | 8.2 µM | 7.2 µM | 8.8 µM | 6.2 µM | 
Cc1nccc2c3ccc(OCCCCn4c5ccccc5c5ccnc(C(C)C)c54)cc3n(CCCc3ccccc3)c12 | 46.2 µM | 37.8 µM | 12.1 µM | 16.2 µM | 23.8 µM | 18.5 µM | 14.4 µM | 28.1 µM | 10.8 µM | 
Cc1nccc2c3ccc(OCCCCn4c5ccccc5c5ccnc(-c6cccnc6)c54)cc3n(CCCc3ccccc3)c12 | 10.7 µM | 4.2 µM | 11.2 µM | 12.9 µM | 18.9 µM | 7.2 µM | 29.8 µM | 22.9 µM | 9.4 µM | 
COc1ccc(/C=C\c2cc(OC)c(OC)c(OC)c2)cc1OP(=O)(O)O |  |  |  |  |  |  |  |  |  | Activity [21]: Active
CCn1c2cc(OCCCCCn3c4ccccc4c4ccnc(C)c43)ccc2c2ccnc(C)c21 | 112 µM | 35.4 µM | 14.9 µM | 46.6 µM | 31.5 µM | 70.6 µM | 56.3 µM | 30.8 µM | > 100 µM | 
CCn1c2cc(OCCCCn3c4ccccc4c4ccncc43)ccc2c2ccnc(C)c21 | > 100 µM | 41.5 µM | 37 µM | 37 µM | 30.7 µM | 27.4 µM | 19.4 µM | 19.8 µM | 16.5 µM | 
O=P1(N(CCCl)CCCl)NCCCO1 (stereo unspecified) [CYCLOPHOSPHAMIDE ANHYDROUS] |  |  |  |  |  |  |  |  |  | inhibition in vivo at 30 mg/kg [22]: 80.7%; inhibition in vivo at 30 mg/kg [23]: 82.5%
CCCCn1c2cc(OCCCCn3c4ccccc4c4ccncc43)ccc2c2ccnc(C)c21 | 29.5 µM | 41.5 µM | 21.8 µM | 21.8 µM | 72.4 µM | 22.9 µM | 28.8 µM | 17.3 µM | 38 µM | 
Cc1nccc2c3ccccc3n(CCCCOc3ccc4c5ccnc(C)c5n(CCCc5ccccc5)c4c3)c12.Cl | 9.1 µM | 7.4 µM | 14.1 µM | 9.9 µM | 8.4 µM | 9.9 µM | 4 µM | 13.1 µM | 4.4 µM | Activity [1]: Non-Toxic; Activity [2]: Non-Toxic; Activity [3]: Non-Toxic; Activity [5]: Toxic; Activity [7]: Non-Toxic; LD50 at 14 days [8]: 150 mg/kg; Activity [10]: Non-Toxic; Activity [12]: Non-Toxic; inhibition in vivo at 30 mg/kg [23]: 36.7%; Activity [17]: Non-Toxic
CCCCn1c2cc(OCCCCCCn3c4ccccc4c4ccncc43)ccc2c2ccnc(C)c21 | 51.7 µM | > 100 µM | > 100 µM | > 100 µM | 78.3 µM | > 100 µM | > 100 µM | > 100 µM | 46.1 µM | 
Cc1nccc2c3ccc(OCCCCCCn4c5ccccc5c5ccncc54)cc3n(CCCc3ccccc3)c12 | 12.1 µM | 11.2 µM | 16.2 µM | 12.6 µM | 37.1 µM | 13.1 µM | 8.5 µM | 76.4 µM | 28.2 µM | 
Cc1nccc2c3ccccc3n(CCCCCCOc3ccc4c5ccnc(C)c5n(CCCc5ccccc5)c4c3)c12 | 14.1 µM | 12.5 µM | 28.1 µM | 15.1 µM | 15.8 µM | 16.1 µM | 11.7 µM | 19.4 µM | 14.1 µM | 
